The results in this text go back to ChEMBL document CHEMBL1123593, “2,4-diamino-6,7-dimethoxyquinazolines. 1. 2-[4-(1,4-benzodioxan-2-ylcarbonyl)piperazin-1-yl] derivatives as alpha 1-adrenoceptor antagonists and antihypertensive agents” (J Med Chem, 1987).

Activity calls are given as the source filed them. The calls are words filed in the database; no cut-off is given here.

The test system of experiment [1] is Rattus norvegicus. Briefly: Percent reduction in blood pressure in spontaneously hypertensive rats (SHR) at peroral dose of 5 mg/kg was determined after 6 hr. In kind it is functional. The note with it: route oral. Put shortly:
(§1)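 Single oral gavage dose of 5 mg/kg to groups of six spontaneously hypertensive rats, all with starting systolic pressure above 175 mmHg. Rats were warmed at 33 °C for 20–30 min before readings. Systolic pressure was taken by tail cuff with a variable capacitance transducer, predose and at 1, 2, 4 and 6 h. Percent reduction from predose is given. Saline-dosed controls (n = 10) were run.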

Experiment [2] concerns the target T1, Adrenergic receptor alpha-1 (Rattus norvegicus, UniProt P15823+P23944+P43140).
T1 sequence (P15823 whole entry): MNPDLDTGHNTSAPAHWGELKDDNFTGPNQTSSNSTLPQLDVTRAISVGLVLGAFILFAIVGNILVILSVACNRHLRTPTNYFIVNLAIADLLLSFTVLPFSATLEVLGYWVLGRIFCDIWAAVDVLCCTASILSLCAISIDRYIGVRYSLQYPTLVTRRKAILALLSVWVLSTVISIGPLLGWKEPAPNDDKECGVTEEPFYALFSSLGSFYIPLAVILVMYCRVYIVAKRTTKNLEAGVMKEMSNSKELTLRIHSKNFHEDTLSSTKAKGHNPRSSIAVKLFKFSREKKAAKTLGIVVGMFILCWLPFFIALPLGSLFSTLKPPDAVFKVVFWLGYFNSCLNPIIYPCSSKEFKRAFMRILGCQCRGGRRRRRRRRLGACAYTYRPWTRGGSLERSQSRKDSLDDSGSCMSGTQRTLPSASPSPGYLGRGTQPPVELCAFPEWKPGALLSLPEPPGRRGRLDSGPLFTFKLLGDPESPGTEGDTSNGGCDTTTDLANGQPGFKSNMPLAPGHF
T1 sequence (P23944 whole entry): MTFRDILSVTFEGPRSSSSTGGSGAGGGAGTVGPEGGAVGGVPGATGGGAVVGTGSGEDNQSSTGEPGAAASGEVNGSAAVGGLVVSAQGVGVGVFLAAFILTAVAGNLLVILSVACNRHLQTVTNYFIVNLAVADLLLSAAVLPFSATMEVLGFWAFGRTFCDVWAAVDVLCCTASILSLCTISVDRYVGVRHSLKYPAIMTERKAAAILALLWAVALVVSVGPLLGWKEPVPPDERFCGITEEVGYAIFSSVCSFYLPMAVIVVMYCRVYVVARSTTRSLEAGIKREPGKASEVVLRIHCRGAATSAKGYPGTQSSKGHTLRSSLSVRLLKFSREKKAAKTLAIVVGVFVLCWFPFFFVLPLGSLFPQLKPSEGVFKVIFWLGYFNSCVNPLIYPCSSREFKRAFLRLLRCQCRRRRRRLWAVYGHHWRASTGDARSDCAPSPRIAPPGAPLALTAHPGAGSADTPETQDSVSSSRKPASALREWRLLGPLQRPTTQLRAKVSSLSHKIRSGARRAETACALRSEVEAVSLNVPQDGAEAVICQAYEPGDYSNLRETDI
T1 sequence (P43140 whole entry): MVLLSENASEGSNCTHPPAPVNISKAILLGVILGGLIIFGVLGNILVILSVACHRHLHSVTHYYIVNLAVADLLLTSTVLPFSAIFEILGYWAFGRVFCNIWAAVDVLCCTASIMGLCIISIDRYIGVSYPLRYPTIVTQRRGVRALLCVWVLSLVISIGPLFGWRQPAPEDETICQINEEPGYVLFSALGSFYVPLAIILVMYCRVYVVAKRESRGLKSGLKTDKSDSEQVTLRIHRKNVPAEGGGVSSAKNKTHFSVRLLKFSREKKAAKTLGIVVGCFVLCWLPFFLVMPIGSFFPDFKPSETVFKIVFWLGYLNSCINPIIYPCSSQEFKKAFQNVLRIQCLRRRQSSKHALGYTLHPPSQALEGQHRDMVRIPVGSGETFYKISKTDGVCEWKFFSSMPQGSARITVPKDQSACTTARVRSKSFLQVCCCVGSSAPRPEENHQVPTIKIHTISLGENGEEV
Put plainly: Compound was tested for its binding affinity for alpha-1 adrenergic receptor site by displacement of [3H]prazosin at 0.15 nM concentration. For orientation: Loss of bound radioactivity is the signal in a displacement assay; it reports binding, not function.

Experiment [3] deals with Rattus norvegicus. Briefly: Percent reduction in blood pressure in spontaneously hypertensive rats (SHR) at peroral dose of 5 mg/kg was determined after 1 hr. The experiment is classed as functional. As to conditions: route oral. The method, boiled down:
as §1

The target of experiment [4] is T2, Adrenergic receptor alpha-1 (Homo sapiens) (UniProt P35348+P25100+P35368). Put plainly: Antagonist activity against post junctional alpha-1 adrenergic receptor was measured by Kerbs super fused rabbit pulmonary artery preparations labeled with [3H]- norepinephrine. The experiment is classed as functional. The note with it: Oryctolagus cuniculus; target entry is the homologue from another species. The method, boiled down:
(§2)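 Rabbit pulmonary artery superfused in Krebs after [3H]-noradrenaline labelling, with transmural electrical stimulation (3 Hz, 0.05 h). Postjunctional response was read as contraction on an isometric transducer. Percent antagonism was plotted against compound concentration. EC40-post, the concentration giving 40% reduction of contractile response, was read from the graph. Values are averaged from two experiments, six for some.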

Experiment [5] has as its target T1, Adrenergic receptor alpha-1. Briefly: Compound was tested for its binding affinity for alpha-1 adrenergic receptor site by displacement of [3H]prazosin at 0.15 nM concentration. This is another data set of the same source.
Experiment [6] concerns the target T3, Adrenergic receptor alpha-2 (Homo sapiens) (UniProt P08913+P18825+P18089). As to conditions: Oryctolagus cuniculus; Pulmonary artery.
For experiment [7], the target named is T2, Adrenergic receptor alpha-1 (Homo sapiens). Briefly: Antagonist activity against post junctional alpha-1 adrenergic receptor was measured by Kerbs super fused rabbit pulmonary artery preparations labeled with [3H]- norepinephrine. In kind it is functional, tissue-based. The note with it: Oryctolagus cuniculus, target entry is the homologue from another species. Put shortly: as §2

Experiment [8] deals with T1, Adrenergic receptor alpha-1. Briefly: Compound was tested for its binding affinity for alpha-1 adrenergic receptor site by displacement of [3H]prazosin at 0.15 nM concentration. The source holds these as a separate data set.
Experiment [9] shares this target. Put plainly: Compound was tested for its binding affinity for alpha-1 adrenoceptor site by displacement of [3H]-prazosin at 0.15 nM concentration.
Experiment [10] deals with T3, Adrenergic receptor alpha-2 (Homo sapiens). Briefly: Antagonist activity against prejunctional alpha-2 adrenergic receptor was measured by Kerbs super fused rabbit pulmonary artery preparations labeled with [3H]- norepinephrine; NA means no activity. In kind it is functional. The note with it: Oryctolagus cuniculus; target entry is the homologue from another species. The method, boiled down: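 [3H]-noradrenaline-labelled rabbit pulmonary artery, Krebs-superfused and stimulated transmurally (3 Hz, 0.05 h). Prejunctional action was read as [3H] overflow by liquid scintillation counting and plotted against compound concentration. EC40-pre, the concentration producing a 40% increase in [3H] overflow, was read from the graph. Values are averaged from two experiments, six for some.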

In experiment [11] the target is T2, Adrenergic receptor alpha-1 (Homo sapiens). Briefly: Antagonist activity against post junctional Alpha-1 adrenergic receptor was measured by Kerbs super fused rabbit pulmonary artery preparations labeled with [3H]- norepinephrine. The note with it: Oryctolagus cuniculus, target entry is the homologue from another species. The experiment is classed as functional, tissue-based. The method, boiled down:
as §2

With `COc1cc2nc(N3CCN(C(=O)C4COc5ccccc5O4)CC3)nc(N)c2cc1OC` (single isomer, unassigned; (+)) [DOXAZOSIN], the Reduction is 24% in experiment [1] (5 mg/kg) and 27% in experiment [3] (5 mg/kg). The Ki in experiment [2] is listed as 2.6 nM.
In experiment [4], `COc1cc2nc(N3CCN(C(=O)C4COc5ccccc5O4)CC3)nc(N)c2cc1OC` (single isomer, unassigned; (-)) gave an EC40 of 40 nM.
Consider `COc1cc2nc(N3CCN(C(=O)C4COc5cc(C)c(C)cc5O4)CC3)nc(N)c2cc1OC` (configuration not stated), for which the Reduction in [1] is 20%; in experiment [3], 14%. For the same compound, the Ki in experiment [2] is on record as 7.8 nM.
For `COc1cc2nc(N3CCN(C(=O)C4COc5ccccc5O4)C(C)C3)nc(N)c2cc1OC` (configuration not stated), the Reduction is listed as 13% in experiment [1] and 18% in experiment [3]. The compound also showed a Ki in experiment [2] of 6.5 nM.
On the same counts, the results for `COc1cc2nc(N3CCN(C(=O)C4COc5ccc(C(C)=O)cc5O4)CC3)nc(N)c2cc1OC` (configuration not stated) are 24%, 19% and 3 nM.
`COc1cc2nc(N3CCN(C(=O)C4COc5ccccc5O4)CC3)nc(N)c2cc1OC` (stereo in doubt; 1) [DOXAZOSIN]: the Reduction in experiment [1] (5 mg/kg) was 27%; in experiment [3] (5 mg/kg), 23%. In experiment [2], this compound returned a Ki of 1.1 nM.
`COc1cc2nc(N3CCN(C(=O)C4COc5cccc(OC)c5O4)CC3)nc(N)c2cc1OC` (configuration not stated): the Reduction in experiment [1] worked out at 13%; in experiment [3], 14%. Further, in [5], the Ki came out at 2.4 nM.
For the compound `COc1cc2nc(N3CCN(C(=O)C4Oc5ccccc5OC4C)CC3)nc(N)c2cc1OC` (cis isomer) [listing 1 of 2 here], the values for the Reduction in experiment [1] (5 mg/kg) and in experiment [3] (5 mg/kg) were 25% and 23%, respectively. In [2], this compound came in with a Ki of 0.7 nM.
Take `COc1cc2nc(N3CCN(C(=O)c4ccco4)CC3)nc(N)c2cc1OC` [PRAZOSIN]: the results for the Reduction in [1] and in [3] were 29% and 33%, respectively. The compound further had an EC40 in experiment [4] of 4.5 nM.
Consider `COc1cc2nc(N3CCN(C(=O)C4COc5cc(C(C)=O)ccc5O4)CC3)nc(N)c2cc1OC` (configuration not stated), for which the figures for the Reduction in experiment [1] and in experiment [3] were 24% and 26%, respectively. The compound also registered a Ki in experiment [2] of 6.4 nM.
For the compound `COc1cc2nc(N3CCN(C(=O)C4CCOc5ccccc5O4)CC3)nc(N)c2cc1OC` (configuration not stated), the Reduction in experiment [1] is reported as 16%; in experiment [3], 21%. The Ki in experiment [2] was determined as 3.8 nM.
With `COc1cc2nc(N3CCN(C(=O)C4Oc5ccccc5OC4C)CC3)nc(N)c2cc1OC` (trans isomer) [listing 1 of 2 here], the EC40 entry in [6] was “inactive”. Moreover, the EC40 in experiment [4] came out at 13 nM.
In the case of `COc1cc2nc(N3CCN(C(=O)C4COc5cccc(C(C)C)c5O4)CC3)nc(N)c2cc1OC` (configuration not stated), in experiment [6], the EC40 result was “inactive”. Also, the Reduction was determined as 3% in [1] and 6% in experiment [3]. The Ki in [2] turned out to be 6.7 nM. In [7], this compound displayed an EC40 of 130 nM.
Consider `COc1cc2nc(N3CCN(C(=O)C4(C)COc5ccccc5O4)CC3)nc(N)c2cc1OC` (configuration not stated), for which the Ki in experiment [8] was determined as 1.5 nM. The Reduction worked out at 9% in experiment [1] and 8% in experiment [3].
Regarding `COc1cc2nc(N3CCN(C(=O)C4Oc5ccccc5OC4C)CC3)nc(N)c2cc1OC` (trans isomer) [listing 2 of 2 here], the Reduction in experiment [1] (5 mg/kg) and in experiment [3] (5 mg/kg) was 21% each time. Moreover, the Ki in experiment [2] stood at 2.1 nM.
`COc1cc2nc(N3CCCN(C(=O)C4COc5ccccc5O4)CC3)nc(N)c2cc1OC` (configuration not stated): the Reduction in experiment [1] amounted to 12%; in [3] it was 22%. In experiment [2], this compound showed a Ki of 1.6 nM.
As to `COc1cc2nc(N3CCN(C(=O)C4COc5ccccc5O4)CC3)nc(N)c2cc1OC` (stereo in doubt; 1), in experiment [4], the EC40 worked out at 50 nM.
Still for that read-out and setting: next, `COc1cc2nc(N3CCN(C(=O)C4COc5ccccc5O4)CC3)nc(N)c2cc1OC` (single isomer, unassigned; (+)): 7 nM.
Take `COc1cc2nc(N3CCN(C(=O)C4COc5ccccc5O4)CC3)nc(N)c2cc1OC` (single isomer, unassigned; (-)) [DOXAZOSIN]: the Ki in experiment [2] was 2.2 nM. The compound further displayed a Reduction in [3] (5 mg/kg) of 12%.
As to `COc1cc2nc(N3CCN(C(=O)C4Oc5ccccc5OC4C)CC3)nc(N)c2cc1OC` (cis isomer) [listing 2 of 2 here], the EC40 result in experiment [6] is “inactive”. In experiment [4], this compound showed an EC40 of 27 nM.
As for `COc1cc2nc(N3CCN(C(=O)C4COc5ccc(S(=O)(=O)N(C)C)cc5O4)CC3)nc(N)c2cc1OC` (configuration not stated), the Reduction is on record as 8% in experiment [1] and 10% in [3]. The same compound displayed a Ki in experiment [2] of 6.5 nM.
For `COc1cc2nc(N3CCN(C(=O)C4COc5cccc(C)c5O4)CC3)nc(N)c2cc1OC` (configuration not stated), the EC40 result in experiment [6] is “inactive”. Besides, the values for the Reduction in experiment [1] and in [3] were 22% and 16%, respectively. The compound further yielded an EC40 in experiment [4] of 26 nM. In experiment [2], the Ki was 3.7 nM.
Take `COc1cc2nc(N3CCN(C(=O)C4COc5cc(Cl)c(Cl)cc5O4)CC3)nc(N)c2cc1OC` (configuration not stated): the results for the Reduction in [1] and in [3] were 9% and 6%, respectively. In addition, the Ki in experiment [2] stood at 13.3 nM.
In the same order, the values of `COc1cc2nc(N3CCN(C(=O)C4COc5cc(Cl)ccc5O4)CC3)nc(N)c2cc1OC` (configuration not stated) are 23%, 27% and 12.6 nM.
For the compound `COc1ccc2c(c1)OCC(C(=O)N1CCN(c3nc(N)c4cc(OC)c(OC)cc4n3)CC1)O2` (configuration not stated), the Reduction came to 23% in [1] and 34% in [3]. This compound also displayed a Ki in [9] of 5.6 nM. The EC40 entry in experiment [10] is “inactive”. The same compound registered an EC40 in experiment [11] of 10 nM.

For orientation: Ki means a dissociation constant, usually derived from enzyme kinetics or from competition with a known ligand. Lower therefore signals a stronger hold on the target.
